Experiments:
Rat [1] = assay: concentration in plasma after dosing; settings: 10 min; dosed: alpha-Thujone; 50 mg/kg; oral; Female; Harlan Sprague Dawley
Rat [2] = assay: concentration in plasma after dosing; settings: 5 min; dosed: alpha-Thujone; 25 mg/kg; oral; Male; Harlan Sprague Dawley
Rat [3] = assay: concentration in brain after dosing; settings: 2.5 h; dosed: 76231-76-0; 3.0 mg/kg; iv; Female; F344
Rat [4] = assay: concentration in brain after dosing; settings: 1.5 h; dosed: alpha-Thujone; 25 mg/kg; oral; Male; Harlan Sprague Dawley
Rat [5] = assay: concentration in plasma after dosing; settings: 12 h; dosed: alpha-Thujone; 50 mg/kg; oral; Female; Harlan Sprague Dawley
Rat [6] = assay: concentration in plasma after dosing; settings: 5 min; dosed: alpha-Thujone; 25 mg/kg; oral; Male; Harlan Sprague Dawley; remark: listed apart in the source
Rat [7] = assay: concentration in plasma after dosing; settings: 2 h; dosed: Pyridine; 10 mg/kg; iv; Male; F344
Rat [8] = assay: concentration in plasma after dosing; settings: 50 min; dosed: Pyridine; 10 mg/kg; iv; Male; F344
Rat [9] = assay: concentration in plasma after dosing; settings: 20 min; dosed: Pyridine; 10 mg/kg; oral; Female; Harlan Sprague-Dawley
Rat [10] = assay: concentration in plasma after dosing; settings: dosed: Pyridine, 5 mg/kg, iv, Male, F344
Rat [11] = assay: concentration in plasma after dosing; settings: 12 h; dosed: Primidone; 130 mg/kg; oral; Male; Harlan Sprague Dawley
Rat [12] = assay: concentration in plasma after dosing; settings: 0.25 h; dosed: Primidone; 80 mg/kg; oral; Female; F344
Rat [13] = assay: concentration in plasma after dosing; settings: 6 h; dosed: Primidone; 80 mg/kg; oral; Female; F344
Rat [14] = assay: concentration in plasma after dosing; settings: 3 h; dosed: Primidone; 30 mg/kg; oral; Female; F344
Rat [15] = assay: concentration in plasma after dosing; settings: 3 h; dosed: Primidone; 80 mg/kg; oral; Female; F344
Mouse [16] = assay: concentration in plasma after dosing; settings: 10 min; dosed: 2-Hydroxy-4-methoxybenzophenone; 500 mg/kg; oral; Female; B6C3F1
Mouse [17] = assay: concentration in plasma after dosing; settings: 2.5 min; dosed: 2-Hydroxy-4-methoxybenzophenone; 250 mg/kg; oral; Male; B6C3F1
Mouse [18] = assay: concentration in plasma after dosing; settings: 2 h; dosed: 2-Hydroxy-4-methoxybenzophenone; 50 mg/kg; iv; Female; B6C3F1
Rat [19] = assay: concentration in plasma after dosing; settings: dosed: 2-Hydroxy-4-methoxybenzophenone, 250 mg/kg, oral, Female, F344
Rat [20] = assay: concentration in plasma after dosing; settings: dosed: 2-Hydroxy-4-methoxybenzophenone, 100 mg/kg, oral, Female, F344
Rat [21] = assay: concentration in plasma after dosing; settings: dosed: 2-Hydroxy-4-methoxybenzophenone, 250 mg/kg, oral, Male, F344
Rat [22] = assay: concentration in plasma after dosing; settings: 0.25 h; dosed: 2-Hydroxy-4-methoxybenzophenone; 500 mg/kg; oral; Female; F344
Rat [23] = assay: concentration in plasma after dosing; settings: dosed: 2,4-Dichlorophenoxyacetic acid, 2.0 mg/kg, iv, Male, Sprague-Dawley
Hamster = assay: concentration in plasma after dosing; settings: dosed: 2,4-Dichlorophenoxyacetic acid, 8.0 mg/kg, oral, Male, Syrian Golden
Outline: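 Concentration-versus-time or amount-versus-time points were compiled from published in vivo toxicokinetic studies and from two structured collections. The studies were found by PubMed searching, classifier screening and manual review. Points were mostly digitised from plot screenshots with WebPlotDigitizer, otherwise copied from tables, and kept in the reported units. Dose, route, subject details and medium were curated by hand from each paper, and sampling and analytical methods follow each source and were often unreported.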

Rat [24] = assay: concentration in liver after dosing; settings: 24 h; dosed: Perfluorohexane-1-sulphonic acid – potassium salt; 16 mg/kg; oral; Female; Harlan Sprague Dawley
Rat [25] = assay: concentration in kidney after dosing; settings: 48 h; dosed: Perfluorohexane-1-sulphonic acid – potassium salt; 16 mg/kg; oral; Female; Harlan Sprague Dawley
Rat [26] = assay: concentration in brain after dosing; settings: 48 h; dosed: Perfluorohexane-1-sulphonic acid – potassium salt; 16 mg/kg; oral; Female; Harlan Sprague Dawley
Rat [27] = assay: concentration in kidney after dosing; settings: 96 h; dosed: Perfluorohexane-1-sulphonic acid – potassium salt; 16 mg/kg; oral; Female; Harlan Sprague Dawley
Rat [28] = assay: concentration in plasma after dosing; settings: dosed: Perfluorohexane-1-sulphonic acid – potassium salt, 4 mg/kg, oral, Male, F344
Rat [29] = assay: concentration in kidney after dosing; settings: 48 h; dosed: Perfluorohexane-1-sulphonic acid – potassium salt; 16 mg/kg; oral; Female; Harlan Sprague Dawley; remark: listed apart in the source
Rat [30] = assay: concentration in brain after dosing; settings: 12 h; dosed: Perfluorohexane-1-sulphonic acid – potassium salt; 16 mg/kg; oral; Female; Harlan Sprague Dawley
Rat [31] = assay: concentration in brain after dosing; settings: 12 h; dosed: Perfluorohexane-1-sulphonic acid – potassium salt; 16 mg/kg; oral; Female; F344
Rat [32] = assay: concentration in kidney after dosing; settings: 192 h; dosed: Perfluorohexane-1-sulphonic acid – potassium salt; 16 mg/kg; oral; Female; Harlan Sprague Dawley
Rat [33] = assay: concentration in kidney after dosing; settings: 192 h; dosed: Perfluorohexane-1-sulphonic acid – potassium salt; 16 mg/kg; oral; Female; Harlan Sprague Dawley; remark: listed apart in the source

CC(C)[C@]12CC(=O)[C@H](C)[C@H]1C2 [alpha-Thujone]
Settings | concentration in brain [ng/g] | concentration in plasma [ng/mL]
Rat [1] | – | 835
Rat [2] | – | 93.4
Rat [3] | 19.8 | –
Rat [4] | 234 | –
Rat [5] | – | 23.1
Rat [6] | – | 247

c1ccncc1 [Pyridine]
Settings | concentration in plasma [µg/mL]
Rat [7] | 1.32
Rat [8] | 2.31
Rat [9] | 3.97

Rat [10]
Settings | concentration in plasma [µg/mL]
0.25 h | 3.73
6 h | 1.3

CCC1(c2ccccc2)C(=O)NCNC1=O [Primidone]
Settings | concentration in plasma [µg/mL]
Rat [11] | 17.8
Rat [12] | 25.3
Rat [13] | 43.9
Rat [14] | 19.9
Rat [15] | 59.3

O=C(c1ccccc1)c1ccc(O)cc1O [2,4-Dihydroxybenzophenone]
Settings | concentration in plasma [µg/mL]
Mouse [16] | 4.23
Mouse [17] | 0.0923
Mouse [18] | 0.0397
Rat [22] | 0.781

concentration in plasma [µg/mL]
Settings | 0.25 h | 0.5 h | 4 h | 5 h
Rat [19] | 0.473 | – | 0.068 | –
Rat [20] | – | 0.255 | – | 0.0466
Rat [21] | 0.083 | – | 0.121 | –

O=C(O)COc1ccc(Cl)cc1Cl [2,4-Dichlorophenoxyacetic acid]
concentration in plasma [µg/mL]
Settings | 0.25 h | 0.5 h | 0.75 h | 1 h | 2 h | 2.5 min | 3 h | 3.5 h | 5 min | 10 min
Hamster | 4.06 | 1.23 | – | 1.03 | 0.511 | 2.38 | – | – | 9.42 | –
Rat [23] | 14.1 | 9.55 | 5.75 | – | 2.07 | 28.5 | 0.419 | 0.41 | – | 10.4

O=S(=O)([O-])C(F)(F)C(F)(F)C(F)(F)C(F)(F)C(F)(F)C(F)(F)F.[K+] [Perfluorohexane-1-sulphonic acid – potassium salt]
Settings | concentration in brain [ng/g] | concentration in kidney [ng/g] | concentration in liver [ng/g]
Rat [24] | – | – | 29500
Rat [25] | – | 11300 | –
Rat [26] | 496 | – | –
Rat [27] | – | 5570 | –
Rat [29] | – | 12000 | –
Rat [30] | 1140 | – | –
Rat [31] | 1520 | – | –
Rat [32] | – | 1650 | –
Rat [33] | – | 1560 | –

Rat [28]
Settings | concentration in plasma [ng/mL]
1 h | 23200
24 h | 28900
864 h | 9040

Reference: EPA's CvTdb concentration-time database
